Assay outcomes deposited in PubChem by several laboratories.
KCNQ1 pot – potentiates or activates the human KCNQ1 potassium channel; 310,000 tested, 0.35% active; AID 2648; B-score at 10 µM; CHO-K1 KCNQ1, thallium flux FluxOR fluorescence; active compounds read high;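 active = fluorescence ratio B-score, a plate-corrected score, at least three library SD, with initial intensity B-score within 5 SD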
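assay system = CHO-K1 cells stably expressing KCNQ1 | medium = assay buffer, equal DMSO in all wells | timing = 37 °C overnight plating, 90-min dark dye load, 20-min compound pretreatment | measured by = kinetic FluxOR thallium fluorescence, 10-s 1-Hz baseline, 110-s post-stimulus read | measure = fluorescence change relative to baseline, converted to B score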
SUMO Mot1 rescue – blocks SUMOylation pathway, rescuing yeast Mot1-301 growth | S. cerevisiae Mot1-301 growth rescue, ATP luminescence, 38.5C; percent above DMSO median, 100 means doubled | growth rescue, % at 18.8 µM | 320,000 tested, 1% active;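 active = every valid replicate shows activation above 250% relative to neutral control wells; inactive = the rest, any valid replicate at or below 250%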;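 also: OY570 slx delta 5 strain wells were the positive control but not used for scaling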
KCNQ1 block – inhibitors of human KCNQ1 potassium channel; CHO-K1 KCNQ1, FluxOR thallium flux fluorescence; active compounds read high; 310,000 tested, 1.3% active; B-score at 10 µM; P51787; AID 2642;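 active = compounds whose thallium flux B-score, printed positive for inhibition, exceeds three library SD while starting fluorescence stays within three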;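 also: channel opened by potassium depolarization with thallium stimulus after 20 min compound exposure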
AI-2 QS mod – Vibrio harveyi AI-2 quorum sensing modulation. activity change, % at 7.5 µM. Vibrio harveyi JMH597 AI-2 luminescence/OD600 ratio, 9 h; active compounds read low; strain lacks LuxN and CqsS sensors; 0 = neutral-control median. 300,000 tested, 0.4% active; in the data active = activity change below about -75%, passing the limit was not always enough; inconclusive = no clear call, values can overlap the other calls;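 also: luminescence divided by OD600 gain over 9 h not by final OD600 alone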
KCC2 mod – modulators of human KCC2 chloride dependent transport | Q9H2X9 | KCC2 cells, thallium flux FluoZin-2 fluorescence | B-score of Tl+ flux slope (higher = more flux/activation; lower = inhibition) at 10 µM | 190,000 tested, 2.2% active | AID 1456;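 active = thallium flux slope and its plate-corrected score both differing from the plate sample mean at a set confidence after two filtering rounds, in either direction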;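 also: slope of fluorescence scaled to starting intensity during 10 to 20 s after thallium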
hERG protect – shields human hERG channel from block by proarrhythmic agents; CHO-hERG, FluxOR thallium flux, dofetilide IC70 present; activation (rescue from dofetilide block), less the hit threshold, % at 10 µM; 310,000 tested, 0.51% active; Q12809;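 active = activation above the mean of controls blocked by dofetilide plus 5 SD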;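 also: thallium influx through hERG after potassium depolarization seen as dye fluorescence rise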
Target sequence (Q12809 whole entry, looked up): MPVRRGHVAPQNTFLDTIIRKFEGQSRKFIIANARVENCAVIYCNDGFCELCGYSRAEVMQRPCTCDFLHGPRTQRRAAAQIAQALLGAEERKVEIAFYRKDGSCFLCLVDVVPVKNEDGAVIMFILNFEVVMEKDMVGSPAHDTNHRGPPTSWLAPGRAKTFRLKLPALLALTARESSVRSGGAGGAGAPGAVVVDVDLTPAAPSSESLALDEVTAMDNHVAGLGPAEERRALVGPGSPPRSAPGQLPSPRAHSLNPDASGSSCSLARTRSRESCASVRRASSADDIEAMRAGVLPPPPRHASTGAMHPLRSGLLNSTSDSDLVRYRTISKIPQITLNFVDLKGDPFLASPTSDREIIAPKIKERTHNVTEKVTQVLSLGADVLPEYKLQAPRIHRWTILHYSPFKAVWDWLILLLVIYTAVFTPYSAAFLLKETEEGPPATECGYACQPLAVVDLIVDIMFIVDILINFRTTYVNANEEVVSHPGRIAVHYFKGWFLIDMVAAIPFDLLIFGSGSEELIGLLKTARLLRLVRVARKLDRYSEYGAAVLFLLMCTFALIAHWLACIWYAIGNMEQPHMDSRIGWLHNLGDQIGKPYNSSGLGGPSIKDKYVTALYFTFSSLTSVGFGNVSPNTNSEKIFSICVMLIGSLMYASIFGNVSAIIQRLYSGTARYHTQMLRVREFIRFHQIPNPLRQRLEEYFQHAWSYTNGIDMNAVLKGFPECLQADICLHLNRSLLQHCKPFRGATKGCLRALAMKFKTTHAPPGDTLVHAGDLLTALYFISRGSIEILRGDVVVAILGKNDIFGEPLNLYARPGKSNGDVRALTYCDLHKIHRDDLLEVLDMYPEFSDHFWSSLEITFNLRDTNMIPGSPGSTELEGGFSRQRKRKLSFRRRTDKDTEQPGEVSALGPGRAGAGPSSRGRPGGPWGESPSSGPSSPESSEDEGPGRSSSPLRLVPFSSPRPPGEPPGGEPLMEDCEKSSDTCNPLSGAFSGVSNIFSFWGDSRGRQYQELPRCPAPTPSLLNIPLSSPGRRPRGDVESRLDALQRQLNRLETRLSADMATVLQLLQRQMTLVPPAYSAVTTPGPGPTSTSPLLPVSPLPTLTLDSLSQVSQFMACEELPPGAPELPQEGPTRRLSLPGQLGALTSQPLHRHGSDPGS
KCC2 secondary – KCC2 (human) modulation, secondary assay; shares compounds with KCC2 mod; normalised thallium flux (F/F0 slope) at 10 µM; AID 1713; HEK293-KCC2, thallium flux, FluoZin2 fluorescence; active compounds read high; 3,700 tested, 15% active;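 active = thallium flux slope above the same plate's solvent-only control mean plus 3 SD; inconclusive = the two replicate wells disagree; inactive = no significant difference from solvent-only control wells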
KCC2 bumet counter – bumetanide-insensitive thallium flux in KCC2 cells with ouabain, counter-screen; shares compounds with KCC2 mod; HEK293-KCC2 + bumetanide/ouabain, thallium flux FluoZin2; active compounds read high; normalized thallium flux at 10 µM; 3,700 tested, 49% active; AID 1714;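 active = thallium entry rate above the same plate's blocked-transporter control wells by more than 3 SD; inconclusive = the two repeat wells disagree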;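 also: raw slope of fluorescence over initial fluorescence between 10 and 20 s after thallium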
KCC2 sec2 – confirmation of human KCC2 transport modulators. normalized thallium flux at 10 µM. HEK293-KCC2, thallium flux FluoZin2 fluorescence; actives lie on both sides; F/F0 rise rate, 10–20 s post-thallium. 3,700 tested, 23% active. shares compounds with KCC2 mod;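 active = thallium flux slope more than 3 SD above or below the plate's solvent-only control mean, mostly below; inconclusive = the two repeat wells disagreed; inactive = no significant shift from solvent-only controls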;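 also: raw slope with 0.1% DMSO as baseline and bumetanide as block control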
HEK counter1 – counter-screen for KCC2 modulators: effect in parental HEK293 cells; shares compounds with KCC2 mod; thallium flux FluoZin2, ouabain; baseline-ratio fluorescence slope, 10–20 s after thallium; thallium flux rate (normalised fluorescence) at 10 µM; 3,700 tested, 46% active; AID 1716;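 active = thallium flux rate significantly above the same plate's solvent-only control wells, beyond their mean plus 3 SD; inconclusive = the two replicate wells gave conflicting results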
KCC2 retest ouab – confirmation of human KCC2 modulators with ouabain | shares compounds with KCC2 mod | HEK293-KCC2, thallium flux FluoZin2 fluorescence; bidirectional: low = inhibitor, high = activator | raw Tl+ flux slope (below DMSO = inhibition, above = activation) at 10 µM | 3,700 tested, 48% active;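 active = thallium flux slope beyond 3 SD from same-plate DMSO control mean in most replicates, usually higher, sometimes lower; inconclusive = repeat tests gave conflicting results; inactive = no significant difference from controls in most replicates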;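 also: slope of initial-normalized fluorescence between seconds 10 and 20 after thallium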
HEK counter2 – acts in parental HEK cells, second KCC2 counter-screen; shares compounds with KCC2 mod; HEK293 parental, thallium flux FluoZin-2 fluorescence slope; thallium flux slope at 10 µM; 3,700 tested, 33% active; AID 1718;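 active = thallium flux slope above the same plate's solvent-control mean plus 3 SD in both duplicate wells; inconclusive = duplicate wells that disagreed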;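 also: run without ouabain in cells lacking the KCC2 cotransporter; slope of fluorescence scaled to its starting value between 10 and 20 s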
Active calls of the source: *. Sampled rows, rich in hits. Any-hit rate of the full collection: about 4.2%.

How did CCN(C(=O)CSc1nnc(-c2ccc(OC)cc2)n1C(C)C)C1CCS(=O)(=O)C1 (configuration not stated) do in these assays?
SUMO Mot1 rescue: -1

Results for O=C(N/N=C/c1ccc([N+](=O)[O-])s1)c1ccccc1 ?
KCNQ1 pot: inactive; KCNQ1 block: inactive; AI-2 QS mod: 3; KCC2 mod: 6.4*; hERG protect: -8; KCC2 secondary: 0.011; KCC2 bumet counter: 0.017*; KCC2 sec2: 0.035; HEK counter1: inconclusive; KCC2 retest ouab: 0.028*; HEK counter2: inconclusive

What do the screens show for `COc1ccc(CCNC(=O)Nc2cccs2)c(OC)c1`?
KCNQ1 pot: inactive; SUMO Mot1 rescue: -10; KCNQ1 block: inactive; AI-2 QS mod: 19; hERG protect: 0

How did COc1ccc(Cl)cc1NC(=O)CC(C)=O do in these assays?
KCNQ1 pot: inactive; SUMO Mot1 rescue: 3; KCNQ1 block: inactive; AI-2 QS mod: 4; KCC2 mod: 7.3*; hERG protect: -2; KCC2 secondary: inconclusive; KCC2 bumet counter: inconclusive; KCC2 sec2: 0.033; HEK counter1: 0.0081; KCC2 retest ouab: 0.023; HEK counter2: 0.011

How did COc1cc(C(=O)OCC(=O)N2CCOCC2)c([N+](=O)[O-])cc1OC do in these assays?
KCNQ1 pot: inactive; SUMO Mot1 rescue: 50; KCNQ1 block: inactive; AI-2 QS mod: 10; hERG protect: -3

Results for O=C(Nc1cccc(Cl)c1)Nc1cccc(Cl)c1 ?
KCNQ1 pot: inactive; SUMO Mot1 rescue: -18; KCNQ1 block: inactive; KCC2 mod: 1.4; hERG protect: -8

What do the screens show for `Cc1nc(CNC(=O)c2cc(COc3c(F)cccc3F)on2)cs1`?
KCNQ1 pot: inactive; SUMO Mot1 rescue: 6; KCNQ1 block: inactive; AI-2 QS mod: 9; KCC2 mod: -1.3; hERG protect: -5

What do the screens show for `Cc1cccc(CSC(Nc2ccc(F)cc2)=C(C#N)C#N)c1`?
KCNQ1 pot: inactive; SUMO Mot1 rescue: -9; KCNQ1 block: 8*; AI-2 QS mod: 14; KCC2 mod: -5*; hERG protect: -19; KCC2 secondary: 0.0073; KCC2 bumet counter: 0.0064; KCC2 sec2: 0.029; HEK counter1: 0.0057*; KCC2 retest ouab: 0.059*; HEK counter2: 0.01
